Measured values from the array DNA melting data of Ke et al. (doi:10.1101/2024.01.08.574731).

Columns and labels:
[1] = folding enthalpy; higher = less favourable; fluorescence melt of hairpins on a sequencing array, two-state fit; conditions: sodium 0.088 M
How it was run: (§1)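 Melting temperature and folding enthalpy were derived from bootstrapped two-state fits. The fitted temperatures were raised by 9.35 °C to agree with UV melts, and four replicates were combined by inverse variance. The underlying data were Cy3 fluorescence images of library hairpins, with annealed Cy3 and quencher oligos, on a sequenced MiSeq flow cell in 50 mM Na-HEPES pH 8.0, 25 mM NaCl, taken in 2.5 °C steps up to 60 °C, normalised to pre-quench Cy3 and to control constructs.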

[2] = melting temperature; fluorescence melt of hairpins on a sequencing array, two-state fit, raised by 9.35 °C to match UV melts; conditions: sodium 0.088 M
How it was run: as §1

Sequence	folding enthalpy [1]	Tm [2]
GGAGACGAAAGTCCGTCC ((((((....)))..)))	-12.4 kcal/mol	32.5 °C
GGAGACGAAAGTCCTTCC ((((((....)))..)))	-21.1 kcal/mol	42.6 °C
GGAGACGAAAGTCGTTCC ((((((....)))..)))	-11.8 kcal/mol	36.7 °C
GGAGACGAAAGTCTGTCC ((((((....)))..)))	-11.2 kcal/mol	34.5 °C
GGAGAGACGAAAGTCTCC (((..(((....))))))	-9.49 kcal/mol	44 °C
GGAGAGCGAAAGCTATCC (((.(((....))).)))	-42.1 kcal/mol	57.6 °C
GGAGAGCGAAAGCTTCC (((.(((....))))))	-18.2 kcal/mol	44.5 °C
GGAGAGGGAAACCCCTCC ((((.((....)).))))	-28.6 kcal/mol	45 °C
GGAGAGGGAAACTTCTCC (((((.(....).)))))	-26.8 kcal/mol	44.3 °C
GGAGATCGAAAGATATCC (((.(((....))).)))	-43.2 kcal/mol	49.6 °C
GGAGATCGAAAGATTCC (((.(((....))))))	-18.9 kcal/mol	36 °C
GGAGATGAAAATCTCC ((((((....))))))	-36.2 kcal/mol	57.6 °C
GGAGATGGAAACGTCTCC (((((.(....).)))))	-36.9 kcal/mol	49.5 °C
GGAGCAGAAATGCTCC ((((((....))))))	-36.9 kcal/mol	62.3 °C
GGAGCAGGAAACCGCTCC (((((.(....).)))))	-34.1 kcal/mol	55.2 °C
GGAGCCACGAAAGTGTCC (((..(((....))))))	-8.88 kcal/mol	28.5 °C
GGAGCCGAAAGGCGCTCC ((((((....)))..)))	-9.71 kcal/mol	47.9 °C
GGAGCCGAAAGGCTTTCC ((((((....)))..)))	-7.92 kcal/mol	43.8 °C
GGAGCCGGAAACGACTCC ((((.((....)).))))	-55.2 kcal/mol	52 °C
GGAGCGCCGAAAGGCTCC (((..(((....))))))	-14.7 kcal/mol	44.2 °C
GGAGCGGGAAACCGCCCC ((.((((....)))).))	-16.3 kcal/mol	56.7 °C
GGAGCGTCGAAAGACTCC (((..(((....))))))	-13.7 kcal/mol	31.4 °C
GGAGCTCGAAAGAGATCC (((.(((....))).)))	-44 kcal/mol	64 °C

Sequence	folding enthalpy [1]	Tm [2]
GGAGCTCGAAAGAGTCC (((.(((....))))))	-17.8 kcal/mol	48.2 °C
GGAGCTGAAAAGCTCC ((((((....))))))	-37.5 kcal/mol	68.9 °C
GGAGCTGGAAACAACTCC ((((.((....)).))))	-31.2 kcal/mol	42.6 °C
GGAGCTGGAAACGGCTTC (.(((.(....).))).)	-25.9 kcal/mol	41.5 °C
GGAGGACGAAAGTCTTCC (((.(((....))).)))	-30.1 kcal/mol	53.5 °C
GGAGGAGGAAACTCCTTC (.(((((....))))).)	-28.7 kcal/mol	53.4 °C
GGAGGCCCGAAAGGGTCC (((..(((....))))))	-12 kcal/mol	42.6 °C
GGAGGCCGAAAGGCTTCC (((.(((....))).)))	-28.9 kcal/mol	64.2 °C
GGAGGCGAAAGCCTCTCC ((((((....)))..)))	-8.68 kcal/mol	54.2 °C
GGAGGCGGAAACGCTTCC (((.(((....))).)))	-36.9 kcal/mol	55.2 °C
GGAGGGCGAAAGCCTCC (((.(((....))))))	-18.7 kcal/mol	61.9 °C
GGAGGGGGAAACCCCTCC (((((((....)))))))	-32 kcal/mol	69.3 °C
GGAGGGGGAAACCCCTTC (.(((((....))))).)	-24.1 kcal/mol	50.6 °C
GGAGGTGGAAACACCTTC (.(((((....))))).)	-29 kcal/mol	51.4 °C
GGAGGTGGAAACACTTCC (((.(((....))).)))	-35.2 kcal/mol	48.2 °C
GGAGGTGGAAACATCTCC ((((.((....)).))))	-44.1 kcal/mol	49.1 °C
GGAGGTGGAAACGCTTCC (((.(.(....).).)))	-23.3 kcal/mol	34.3 °C
GGAGTAACGAAAGTTTCC (((..(((....))))))	-16.6 kcal/mol	30.7 °C
GGAGTACGAAAGTAGTCC (((.(((....))).)))	-40.4 kcal/mol	55.2 °C
GGAGTCCGAAAGGAATCC (((.(((....))).)))	-41.5 kcal/mol	56.4 °C
GGAGTCGAAAGACAATCC ((((((....)))..)))	-15.4 kcal/mol	32.5 °C
GGAGTCGAAAGACATTCC ((((((....)))..)))	-12.7 kcal/mol	27.9 °C
GGAGTCGAAAGACCCTCC ((((((....)))..)))	-16.7 kcal/mol	48 °C

Sequence	folding enthalpy [1]	Tm [2]
GGAGTCGAAAGACGTCC ((((((....))).)))	-14.7 kcal/mol	46 °C
GGAGTCGCGAAAGCGTCC (((..(((....))))))	-12.3 kcal/mol	34.1 °C
GGAGTCGGAAACAACTCC (((((.(....).)))))	-32.6 kcal/mol	41.5 °C
GGAGTCGGAAACGATTCC (((.(((....))).)))	-30.1 kcal/mol	50.3 °C
GGAGTCGGAAACGGCTCC ((((.((....)).))))	-45.8 kcal/mol	61 °C
GGAGTCTCGAAAGAGTCC (((..(((....))))))	-20.1 kcal/mol	41.7 °C
GGAGTGGGAAACCACTTC (.(((((....))))).)	-20.2 kcal/mol	49.4 °C
GGAGTGGGAAACTGCTCC ((((..(....)..))))	-31.5 kcal/mol	44.5 °C
GGAGTTCCGAAAGGATCC (((..(((....))))))	-12.8 kcal/mol	31 °C
GGAGTTCGAAAGAATTCC (((.(((....))).)))	-39.8 kcal/mol	48.6 °C
GGAGTTGCGAAAGCATCC (((..(((....))))))	-12.7 kcal/mol	32.5 °C
GGAGTTGGAAACAATTCC (((.(((....))).)))	-29.6 kcal/mol	43 °C
GGAGTTGGAAACGATTCC (((.(.(....).).)))	-19.6 kcal/mol	40.8 °C
GGATAACGAAAGTTGTCC (((.(((....))).)))	-47.7 kcal/mol	52.7 °C
GGATAAGGAAACTTATTC (.(((((....))))).)	-21.2 kcal/mol	30.4 °C
GGATACGAAAGTAAGTCC ((((((....)))..)))	-9.06 kcal/mol	22.2 °C
GGATACGAAAGTAATCC ((((((....))).)))	-27 kcal/mol	44.6 °C
GGATACGCGAAAGCGTCC (((..(((....))))))	-8.9 kcal/mol	33 °C
GGATACGGAAACGTATCC (((((((....)))))))	-40.9 kcal/mol	64.2 °C
GGATAGCGAAAGCTCTCC (((.(((....))).)))	-30.9 kcal/mol	45.4 °C
GGATAGCGAAAGCTTCC (((.(((....))))))	-19 kcal/mol	48.1 °C
GGATATGAAAATATCC ((((((....))))))	-31.6 kcal/mol	50.9 °C
GGATATTCGAAAGAATCC (((..(((....))))))	-13.6 kcal/mol	26.9 °C

Sequence	folding enthalpy [1]	Tm [2]
GGATCAGGAAACCGATCC (((((.(....).)))))	-39 kcal/mol	46.4 °C
GGATCCGAAAGGAATCC ((((((....))).)))	-31.7 kcal/mol	50.8 °C
GGATCCGAAAGGACATCC ((((((....)))..)))	-17.6 kcal/mol	37.2 °C
GGATCCGAAAGGACCTCC ((((((....)))..)))	-15.5 kcal/mol	47.2 °C
GGATCCGAAAGGATGTCC ((((((....)))..)))	-12.5 kcal/mol	35.2 °C
GGATCCGAAAGGATTCC ((((((....))).)))	-30.2 kcal/mol	51.7 °C
GGATCGAAAGATCC (((((....)))))	-29.6 kcal/mol	65.3 °C
GGATCGCGAAAGCGTCC (((.(((....))))))	-22.7 kcal/mol	52.6 °C
GGATCGGCGAAAGCCTCC (((..(((....))))))	-11.1 kcal/mol	28.4 °C
GGATCTGGAAACAGATCC (((((((....)))))))	-47.9 kcal/mol	62.4 °C
GGATCTGGAAACAGATTC (.(((((....))))).)	-28.9 kcal/mol	46.2 °C
GGATGCGAAAGCAAGTCC ((((((....)))..)))	-13.7 kcal/mol	35.5 °C
GGATGCGAAAGCAATCC ((((((....))).)))	-27.8 kcal/mol	57.9 °C
GGATGCGCGAAAGCGTCC (((..(((....))))))	-12.3 kcal/mol	41 °C
GGATGGCGAAAGCCGTCC (((.(((....))).)))	-28.8 kcal/mol	68.8 °C
GGATGGGGAAACCCACCC ((.((((....)))).))	-24.1 kcal/mol	45.1 °C
GGATGGGGAAACTCGTCC (((.(.(....).).)))	-25.2 kcal/mol	38.5 °C
GGATGTACGAAAGTATCC (((..(((....))))))	-20.2 kcal/mol	37.9 °C
GGATGTCGAAAGACCTCC (((.(((....))).)))	-29 kcal/mol	46.5 °C
GGATGTGGAAACACGTTC (.(.(((....))).).)	-21.3 kcal/mol	35.8 °C
GGATGTGGAAACGCATCC (((((.(....).)))))	-41.4 kcal/mol	52.2 °C
GGATGTGGAAACGTATCC ((((..(....)..))))	-22.3 kcal/mol	35.1 °C
